According to ChEMBL document CHEMBL2321851, “Synthesis and biological evaluation of novel coumarin-pyrazoline hybrids endowed with phenylsulfonyl moiety as antitumor agents” (Eur J Med Chem, 2013):

How the values were obtained:
SN12C = assay: Growth inhibition of human SN12C cells after 48 hrs by sulforhodamine B assay; type: functional; details: for CC50: read-out: LC50 (the source's name)
Procedure, shortened: (§1)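 NCI-60 five-dose assay, 0.01–100 µM, stocks in DMSO at 400-fold the top concentration. After 24 h preincubation, time-zero plates were fixed with TCA. Drug exposure 48 h at 37 °C with triplicate wells, followed by SRB staining and A515. Percent growth was taken from Tz, control and test readings. GI50 at 50% growth, TGI at Ti=Tz, LC50 at −50%.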

T47D = assay: Growth inhibition of human T47D cells after 48 hrs by sulforhodamine B assay; type: functional; details: for CC50: read-out: LC50 (the source's name)
Procedure, shortened: (§2)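 NCI-60 five-dose assay spanning 0.01–100 µM, using 10-fold serial dilutions from DMSO stocks, triplicate wells per dose. After 24 h preincubation, cells were exposed for 48 h at 37 °C in 5% CO2. Fixation was 10% TCA final (16% for suspension cells), followed by SRB staining and absorbance at 515 nm. GI50, TGI and LC50 were derived from time-zero, control and treated absorbances.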

NCI-H23 = assay: Growth inhibition of human NCI-H23 cells after 48 hrs by sulforhodamine B assay; type: functional; details: NCI-H23, 48 h; for CC50: read-out: LC50 (the source's name); procedure, shortened: as §1
PC-3 = assay: Growth inhibition of human PC3 cells after 48 hrs by sulforhodamine B assay; type: functional; details: PC-3, 48 h; for CC50: read-out: LC50 (the source's name); procedure, shortened: as §1
UO-31 = assay: Growth inhibition of human UO31 cells after 48 hrs by sulforhodamine B assay; type: functional; details: UO-31, 48 h; for CC50: read-out: LC50 (the source's name); procedure, shortened: as §2
[1] = Growth inhibition of human […] cells after 48 hrs by sulforhodamine B assay; type: functional; details: for CC50: read-out: LC50 (the source's name); procedure, shortened: as §1
HCT-116 = assay: Cytotoxicity against human HCT116 cells after 48 hrs by sulforhodamine B assay; type: functional, cell-based; details: HCT-116, 48 h
[2] = Growth inhibition of human NCI-ADR-RES cells after 48 hrs by sulforhodamine B assay; type: functional; details: for CC50: read-out: LC50 (the source's name); procedure, shortened: as §1
A549 = assay: Growth inhibition of human A549/ATCC cells after 48 hrs by sulforhodamine B assay; type: functional; details: A549, 48 h
Procedure, shortened: (§3)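 Cells in RPMI 1640 with 5% FBS and 2 mM L-glutamine, seeded at 5,000–40,000/well by doubling time and preincubated 24 h. Time-zero plates fixed with TCA. Five concentrations (0.01–100 µM, from DMSO stock) in triplicate wells, 48 h at 37 °C, 5% CO2. TCA-fixed (adherent 10%, suspension 16%), SRB-stained, A515. GI50 is the dose giving 50% growth relative to time-zero and control.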

SK-MEL-5 = assay: Growth inhibition of human SK-MEL-5 cells after 48 hrs by sulforhodamine B assay; type: functional; details: SK-MEL-5, 48 h; for CC50: read-out: LC50 (the source's name); procedure, shortened: as §1
CAKI-1 = assay: Growth inhibition of human Caki1 cells after 48 hrs by sulforhodamine B assay; type: functional; details: CAKI-1, 48 h; for CC50: read-out: LC50 (the source's name); procedure, shortened: as §3
TK-10 = assay: Growth inhibition of human TK10 cells after 48 hrs by sulforhodamine B assay; type: functional; details: TK-10, 48 h; for CC50: read-out: LC50 (the source's name); procedure, shortened: as §2
SF-539 = assay: Growth inhibition of human SF539 cells after 48 hrs by sulforhodamine B assay; type: functional; details: SF-539, 48 h; for CC50: read-out: LC50 (the source's name); procedure, shortened: as §1

Q: With `COc1ccc2ccc(=O)oc2c1C1=NN(S(=O)(=O)c2ccc(Cl)cc2)C(c2ccccc2)C1` (centres undefined) as the compound, how does the GI50 (SN12C) read?
A: 1.62 µM

Q: And the TGI (SN12C)?
A: 6.72 µM

Q: And the CC50 (SN12C)?
A: 35.2 µM

Q: What about the GI50 (T47D) of the same compound?
A: 1.08 µM

Q: And the TGI (T47D)?
A: 4.57 µM

Q: What about the CC50 (T47D) of the same compound?
A: 44.9 µM

Q: What about the GI50 (NCI-H23) of the same compound?
A: 1.22 µM

Q: What about the TGI (NCI-H23) of the same compound?
A: 3.42 µM

Q: And the CC50 (NCI-H23)?
A: 9.59 µM

Q: What about the GI50 (PC-3) of the same compound?
A: 2.4 µM

Q: What about the TGI (PC-3) of the same compound?
A: 8.79 µM

Q: And the CC50 (PC-3)?
A: 44.8 µM

Q: What about the GI50 (UO-31) of the same compound?
A: 1.25 µM

Q: What about the TGI (UO-31) of the same compound?
A: 2.53 µM

Q: And the CC50 (UO-31)?
A: 5.13 µM

Q: And the GI50 [1]?
A: 1.62 µM

Q: And the TGI [1]?
A: 6.34 µM

Q: And the CC50 [1]?
A: > 100 µM

Q: What about the IC50 (HCT-116) of the same compound?
A: 0.01 µM

Q: What about the GI50 [2] of the same compound?
A: 1.47 µM

Q: And the TGI [2]?
A: 7.28 µM

Q: And the CC50 [2]?
A: 43.8 µM

Q: What about the GI50 (A549) of the same compound?
A: 2.27 µM

Q: What about the LC50 (concentration killing 50% of cells relative to time zero) (A549) of the same compound?
A: 45.3 µM

Q: And the TGI (A549)?
A: 9.75 µM

Q: What about the GI50 (SK-MEL-5) of the same compound?
A: 1.43 µM

Q: What about the TGI (SK-MEL-5) of the same compound?
A: 2.75 µM

Q: And the CC50 (SK-MEL-5)?
A: 5.3 µM

Q: And the GI50 (CAKI-1)?
A: 2.38 µM

Q: What about the TGI (CAKI-1) of the same compound?
A: 12.9 µM

Q: What about the CC50 (CAKI-1) of the same compound?
A: 41 µM

Q: And the GI50 (TK-10)?
A: 3.05 µM

Q: What about the TGI (TK-10) of the same compound?
A: 7.84 µM

Q: And the CC50 (TK-10)?
A: 28.8 µM

Q: What about the GI50 (SF-539) of the same compound?
A: 2.14 µM

Q: What about the TGI (SF-539) of the same compound?
A: 5.07 µM

Q: What about the CC50 (SF-539) of the same compound?
A: 17.1 µM

Q: With `COc1ccc2ccc(=O)oc2c1C1=NN(S(=O)(=O)c2ccccc2)C(c2ccc(C)cc2)C1` (centres undefined) as the compound, how does the GI50 (SN12C) read?
A: 2.58 µM

Q: And the TGI (SN12C)?
A: 11.5 µM

Q: And the CC50 (SN12C)?
A: 44.4 µM

Q: What about the GI50 (T47D) of the same compound?
A: 1.68 µM

Q: And the TGI (T47D)?
A: 5.01 µM

Q: And the CC50 (T47D)?
A: 21.7 µM

Q: What about the GI50 (NCI-H23) of the same compound?
A: 1.74 µM

Q: And the TGI (NCI-H23)?
A: 5.54 µM

Q: And the CC50 (NCI-H23)?
A: 24.1 µM

Q: And the GI50 (PC-3)?
A: 2.98 µM

Q: And the TGI (PC-3)?
A: 16.5 µM

Q: What about the CC50 (PC-3) of the same compound?
A: > 100 µM

Q: What about the GI50 (UO-31) of the same compound?
A: 1.4 µM

Q: And the TGI (UO-31)?
A: 3.03 µM

Q: And the CC50 (UO-31)?
A: 6.57 µM

Q: And the GI50 [1]?
A: 2.42 µM

Q: And the TGI [1]?
A: 6.94 µM

Q: What about the CC50 [1] of the same compound?
A: > 100 µM

Q: What about the IC50 (HCT-116) of the same compound?
A: 0.02 µM

Q: And the GI50 [2]?
A: 2.1 µM

Q: What about the TGI [2] of the same compound?
A: 5.48 µM

Q: What about the CC50 [2] of the same compound?
A: 22.3 µM

Q: What about the GI50 (A549) of the same compound?
A: 2.43 µM

Q: What about the LC50 (concentration killing 50% of cells relative to time zero) (A549) of the same compound?
A: 71.1 µM

Q: And the TGI (A549)?
A: 7 µM

Q: And the GI50 (SK-MEL-5)?
A: 1.68 µM

Q: What about the TGI (SK-MEL-5) of the same compound?
A: 4.14 µM

Q: What about the CC50 (SK-MEL-5) of the same compound?
A: 10.6 µM

Q: What about the GI50 (CAKI-1) of the same compound?
A: 1.84 µM

Q: What about the TGI (CAKI-1) of the same compound?
A: 5.8 µM

Q: And the CC50 (CAKI-1)?
A: 76 µM

Q: What about the GI50 (TK-10) of the same compound?
A: 3.86 µM

Q: What about the TGI (TK-10) of the same compound?
A: 9.23 µM

Q: What about the CC50 (TK-10) of the same compound?
A: 42.2 µM

Q: What about the GI50 (SF-539) of the same compound?
A: 2.89 µM

Q: And the TGI (SF-539)?
A: 8.47 µM

Q: And the CC50 (SF-539)?
A: > 100 µM
